An excerpt weighted towards active compounds, which were near 1.6% of everything screened.
TDP2 inh – blocks human TDP2 phosphodiesterase activity; O95551; recombinant TDP2, T5PNP hydrolysis, p-nitrophenol absorbance 415 nm; inhibition, % at 12.8 µM; 0.34% of 370,000 active;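 active = inhibition above the mean of all tested compounds plus 3 SD, set per campaign, cut at about 25% in these data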
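System – recombinant human TDP2 · Quantity – TDP2 enzyme at 120 nM final · Doses – single concentration, 12.8 µM nominal, with 1% DMSO · Incubation – 2 h at 37 °C · Measured by – epi absorbance of p-nitrophenol freed from T5PNP by hydrolysis · Read-out – % inhibition relative to enzyme-containing and enzyme-free wells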
HKDC1 inhibitor – blocks human hexokinase HKDC1 activity; Q2TB90; inhibition, % at 20 µM; AID 493160; recombinant HKDC1, G6PDH/diaphorase resazurin coupled fluorescence; 0.16% of 340,000 active;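 active = inhibition above about 35% when tested at 20 µM, limit read from the data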
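Test system: recombinant HKDC1 (HK5) hexokinase enzyme, produced in-house / Doses: 20 µM test compound, 1% DMSO / Timing: 90 min, room temperature / Detection: G6PDH/diaphorase-coupled fluorescence, 1 mM NADP, 100 µM resazurin, 525/613 nm / Control set: DMSO wells with and without enzyme mix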
GSTO1 counter – blocks human GSTO1 in RBBP9 counter-screen. inhibition, % at 5.96 µM. 1.1% of 300,000 active. recombinant GSTO1, activity-based probe fluorescence polarization. P78417;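 active = inhibition above the campaign mean inhibition plus 3 SD, cut at about 35% in these data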
CTSL1 counter – counter-screen for PFM18AAP inhibitors: inhibitors of F. hepatica cathepsin L1; recombinant F. hepatica cathepsin L1, Z-Leu-Arg-MCA fluorescence; AID 1906; 0.49% of 300,000 active; inhibition, % at 5.96 µM;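 active = inhibition above the mean of all tested compounds plus 3 SD, set per screening campaign, cut at about 17% in these data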
PAD4 FP inh – inhibitors of human PAD4; inhibition, % at 6.36 µM; 0.41% of 330,000 active; Q9UM07; recombinant PAD4, RCA probe fluorescence polarization;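 active = percent inhibition above a cutoff equal to the mean of all tested compounds plus 3 SD, cut at about 15% in these data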
UCH37 DUB inh – inhibitors of human deubiquitinating enzyme UCH37; purified proteasome/UCH37, Ub-AMC cleavage fluorescence; 0.33% of 330,000 active; Q9Y5K5; inhibition, % (no concentration beside the values);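 active = mean inhibition over replicate wells above about 20%, limit read from the data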
Target sequence (Q9Y5K5 whole entry, looked up): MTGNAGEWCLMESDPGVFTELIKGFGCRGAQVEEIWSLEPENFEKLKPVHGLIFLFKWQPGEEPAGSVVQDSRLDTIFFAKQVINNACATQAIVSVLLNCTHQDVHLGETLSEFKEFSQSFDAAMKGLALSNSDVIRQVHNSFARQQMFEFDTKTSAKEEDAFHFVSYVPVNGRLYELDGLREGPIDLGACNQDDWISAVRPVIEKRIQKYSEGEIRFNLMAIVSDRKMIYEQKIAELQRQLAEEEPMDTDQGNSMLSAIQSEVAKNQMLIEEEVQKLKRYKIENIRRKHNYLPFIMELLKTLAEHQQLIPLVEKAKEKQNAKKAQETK
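Material: human UCH37 enzyme supplied as purified proteasome complex. Measure: % inhibition of Ub-AMC cleavage fluorescence. Medium: pH 7.4 Tris-HCl (50 mM) with ovalbumin, ATP-MgCl2, DTT. Times: 30 min preincubation with enzyme, 25 min cleavage at room temperature. Detection: AMC fluorescence intensity at 355/460 nm.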
Hits are given with their value.

Results for COc1ccc(C=NO)cc1COc1ccc(NC(C)=O)cc1 ?
UCH37 DUB inh: inactive

How did O=C(Nc1nc2c(s1)CCCC2)c1cccnc1 do in these assays?
HKDC1 inhibitor: inactive; GSTO1 counter: inactive; CTSL1 counter: inactive; PAD4 FP inh: inactive; UCH37 DUB inh: inactive

Results for COc1cc(C(=O)NC2=NCCS2)ccc1OCc1c(C)noc1C ?
TDP2 inh: inactive; HKDC1 inhibitor: inactive; GSTO1 counter: inactive; CTSL1 counter: 37.2; PAD4 FP inh: inactive; UCH37 DUB inh: inactive

Results for CCN(CC(=O)Nc1ccccc1C(F)(F)F)C(=O)CCS(=O)(=O)c1ccc(Cl)cc1 ?
TDP2 inh: inactive; HKDC1 inhibitor: inactive; GSTO1 counter: inactive; CTSL1 counter: inactive; PAD4 FP inh: inactive; UCH37 DUB inh: inactive

How did O=C(NN=C/C=C/c1ccccc1[N+](=O)[O-])c1cccs1 do in these assays?
UCH37 DUB inh: inactive

How did COc1ccc(COC(=O)NNC(=O)c2ccccc2Cl)cc1 do in these assays?
TDP2 inh: inactive; HKDC1 inhibitor: inactive; GSTO1 counter: inactive; CTSL1 counter: 52.4; PAD4 FP inh: inactive; UCH37 DUB inh: inactive

How did O=[N+]([O-])c1ccccc1NC(=S)N/N=C/c1ccc(O)c(O)c1 do in these assays?
TDP2 inh: inactive; HKDC1 inhibitor: inactive; GSTO1 counter: 50; CTSL1 counter: inactive; PAD4 FP inh: inactive

How did O=C(Cn1nnc(-c2ccccc2)n1)NN=Cc1cc([N+](=O)[O-])c(Cl)cc1Cl do in these assays?
UCH37 DUB inh: inactive

Results for CC1=NN(c2ccccc2)C(=O)/C1=C\c1cc(C)n(C)c1C ?
TDP2 inh: inactive; HKDC1 inhibitor: inactive; GSTO1 counter: inactive; CTSL1 counter: inactive; PAD4 FP inh: inactive; UCH37 DUB inh: inactive

Results for Cn1cccc1-c1cc(C(=O)NN=Cc2ccc(F)cc2)[nH]n1 ?
UCH37 DUB inh: inactive

What do the screens show for `Cc1cccn2c(=O)c(/C=C(\C#N)C(=O)NC3CCS(=O)(=O)C3)c(N3CCC(C)CC3)nc12` (centres undefined)?
TDP2 inh: inactive; HKDC1 inhibitor: inactive; GSTO1 counter: inactive; CTSL1 counter: 17; PAD4 FP inh: inactive; UCH37 DUB inh: inactive

What do the screens show for `NC(=NOC(=O)Nc1ccccc1)c1ncc([N+](=O)[O-])s1`?
UCH37 DUB inh: inactive

How did O=C(O)CCC(=NNC(=O)CNC(=O)c1ccc2c(c1)OCCO2)c1ccccc1 do in these assays?
UCH37 DUB inh: inactive

How did [O-]/C(=C(\C(=S)Nc1cccc2ccccc12)[n+]1ccccc1)c1cccs1 do in these assays?
TDP2 inh: inactive; HKDC1 inhibitor: inactive; GSTO1 counter: 37; CTSL1 counter: inactive; PAD4 FP inh: inactive; UCH37 DUB inh: inactive

Results for Cc1ccc(S(=O)(=O)c2nc(C)oc2NCc2ccccc2)cc1 ?
GSTO1 counter: inactive; CTSL1 counter: 34.8; PAD4 FP inh: inactive

What do the screens show for `CC(CC(=O)Nc1cccnc1)=NNC(=O)C(C)Oc1ccc(Cl)cc1Cl` (centres undefined)?
UCH37 DUB inh: inactive

What do the screens show for `CCNc1nc(NC(C)C)nc(N(C#N)CC(=O)OC)n1`?
TDP2 inh: inactive; HKDC1 inhibitor: inactive; GSTO1 counter: inactive; CTSL1 counter: 71; PAD4 FP inh: inactive; UCH37 DUB inh: inactive

What do the screens show for `Clc1nc2sccn2c1C=Nn1cnc2ccccc21`?
UCH37 DUB inh: inactive

How did Brc1ccc(OCc2nc3ccccc3[nH]2)cc1 do in these assays?
TDP2 inh: inactive; HKDC1 inhibitor: inactive; GSTO1 counter: 37; CTSL1 counter: inactive; PAD4 FP inh: inactive; UCH37 DUB inh: inactive

What do the screens show for `Cc1nc2ccc(NC(=O)N3CCCCC3)cc2nc1C`?
TDP2 inh: inactive; HKDC1 inhibitor: inactive; GSTO1 counter: inactive; CTSL1 counter: inactive; PAD4 FP inh: inactive; UCH37 DUB inh: inactive

What do the screens show for `O=C(CN1CCN(c2cccc(Cl)c2)CC1)N1CCCC1`?
TDP2 inh: inactive; HKDC1 inhibitor: inactive; GSTO1 counter: inactive; CTSL1 counter: inactive; PAD4 FP inh: inactive; UCH37 DUB inh: inactive
